Our source for the Ki and Occ values is ChEMBL document CHEMBL3232979, “Discovery of a novel series of orally active nociceptin/orphanin FQ (NOP) receptor antagonists based on a dihydrospiro(piperidine-4,7'-thieno[2,3-c]pyran) scaffold” (J Med Chem, 2014).

Mu-type opioid receptor, sequence (P35372 whole entry): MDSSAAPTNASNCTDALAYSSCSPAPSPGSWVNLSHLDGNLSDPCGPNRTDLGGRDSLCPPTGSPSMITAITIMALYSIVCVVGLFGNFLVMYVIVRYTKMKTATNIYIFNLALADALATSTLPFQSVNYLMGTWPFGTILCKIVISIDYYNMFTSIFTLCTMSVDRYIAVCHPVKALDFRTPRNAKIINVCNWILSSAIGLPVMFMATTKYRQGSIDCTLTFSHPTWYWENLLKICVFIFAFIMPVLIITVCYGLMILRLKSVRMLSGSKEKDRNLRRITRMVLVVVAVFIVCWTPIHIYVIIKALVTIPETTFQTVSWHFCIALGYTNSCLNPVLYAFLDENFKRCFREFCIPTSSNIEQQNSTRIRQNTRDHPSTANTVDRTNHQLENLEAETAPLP
Kappa-type opioid receptor, sequence (P41145 whole entry): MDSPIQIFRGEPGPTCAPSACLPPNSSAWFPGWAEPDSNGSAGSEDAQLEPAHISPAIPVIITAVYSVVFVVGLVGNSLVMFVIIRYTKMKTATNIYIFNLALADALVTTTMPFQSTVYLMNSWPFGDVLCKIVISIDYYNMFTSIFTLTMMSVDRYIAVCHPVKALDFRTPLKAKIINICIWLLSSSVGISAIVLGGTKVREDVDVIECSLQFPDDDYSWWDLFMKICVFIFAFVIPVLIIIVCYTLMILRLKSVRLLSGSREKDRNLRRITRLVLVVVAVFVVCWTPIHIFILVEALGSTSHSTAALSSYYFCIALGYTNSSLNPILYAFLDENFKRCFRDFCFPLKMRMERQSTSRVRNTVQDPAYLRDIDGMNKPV

One assay addresses Mu-type opioid receptor (Homo sapiens, UniProt P35372). As to the kind of experiment: Displacement of [3H]-diprenorphine from human mu opioid receptor after 120 mins by cell based assay. The gist of the method: (§1)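 Radioligand binding with [3H]-diprenorphine on membranes from CHO cells overexpressing recombinant human kappa, mu or delta opioid receptor; Ki determined.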
In general terms: Displacement assays read how much labelled ligand stays bound in the presence of the test substance.
`CNCc1cccc(F)c1-n1cc(CN2CCC3(CC2)OCC(F)(F)c2cc(Cl)sc23)c(C)n1.O=C(O)C(O)C(O)C(=O)O` returned a Ki of more than 375 nM.

`Cc1nn(-c2c(F)cccc2CN(C)C)cc1CN1CCC2(CC1)OCC(F)(F)c1cc(Cl)sc12.O=C(O)C(O)C(O)C(=O)O` had an inhibitory constant (Ki) of more than 375 nM.

The compound `Cc1nn(-c2ncccc2CN(C)C)cc1CN1CCC2(CC1)OCC(F)(F)c1cc(Cl)sc12.O=C(O)C(O)C(O)C(=O)O` showed a Ki of more than 375 nM.

The compound `Cc1nn(-c2ncccc2-c2ncc[nH]2)cc1CN1CCC2(CC1)OCC(F)(F)c1cc(Cl)sc12` returned a Ki of more than 375 nM.

For another assay, the target named is Delta-type opioid receptor (Homo sapiens, UniProt P41143). As to the kind of experiment: Displacement of [3H]-diprenorphine from human delta opioid receptor after 120 mins by cell based assay. The gist of the method: as §1
Delta-type opioid receptor, sequence (P41143 whole entry): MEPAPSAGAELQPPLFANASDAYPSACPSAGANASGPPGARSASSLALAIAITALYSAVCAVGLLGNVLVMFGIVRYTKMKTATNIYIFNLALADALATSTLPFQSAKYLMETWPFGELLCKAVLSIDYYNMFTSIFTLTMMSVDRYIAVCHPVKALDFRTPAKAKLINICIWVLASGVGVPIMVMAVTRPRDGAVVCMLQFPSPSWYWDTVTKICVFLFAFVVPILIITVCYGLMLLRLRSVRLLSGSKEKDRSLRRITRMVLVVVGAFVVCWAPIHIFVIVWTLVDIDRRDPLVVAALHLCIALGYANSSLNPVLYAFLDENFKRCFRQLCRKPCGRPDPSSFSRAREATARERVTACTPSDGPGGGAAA
`CNCc1cccc(F)c1-n1cc(CN2CCC3(CC2)OCC(F)(F)c2cc(Cl)sc23)c(C)n1.O=C(O)C(O)C(O)C(=O)O`: the Ki was more than 375 nM.

As for `Cc1nn(-c2c(F)cccc2CN(C)C)cc1CN1CCC2(CC1)OCC(F)(F)c1cc(Cl)sc12.O=C(O)C(O)C(O)C(=O)O`, the Ki was more than 375 nM.

`Cc1nn(-c2ncccc2CN(C)C)cc1CN1CCC2(CC1)OCC(F)(F)c1cc(Cl)sc12.O=C(O)C(O)C(O)C(=O)O` had a Ki of more than 375 nM.

`Cc1nn(-c2ncccc2-c2ncc[nH]2)cc1CN1CCC2(CC1)OCC(F)(F)c1cc(Cl)sc12`: the Ki was more than 375 nM.

The target of the next assay is Kappa-type opioid receptor (Homo sapiens, UniProt P41145). Put plainly: Displacement of [3H]-diprenorphine from human kappa opioid receptor after 120 mins by cell based assay. The gist of the method:
as §1
The compound `CNCc1cccc(F)c1-n1cc(CN2CCC3(CC2)OCC(F)(F)c2cc(Cl)sc23)c(C)n1.O=C(O)C(O)C(O)C(=O)O` yielded a Ki of more than 375 nM.

Regarding `Cc1nn(-c2c(F)cccc2CN(C)C)cc1CN1CCC2(CC1)OCC(F)(F)c1cc(Cl)sc12.O=C(O)C(O)C(O)C(=O)O`, the Ki was more than 375 nM.

Regarding `Cc1nn(-c2ncccc2CN(C)C)cc1CN1CCC2(CC1)OCC(F)(F)c1cc(Cl)sc12.O=C(O)C(O)C(O)C(=O)O`, the Ki was more than 375 nM.

Regarding `Cc1nn(-c2ncccc2-c2ncc[nH]2)cc1CN1CCC2(CC1)OCC(F)(F)c1cc(Cl)sc12`, the Ki is more than 375 nM.

In a further assay the target is Nociceptin receptor (Homo sapiens, UniProt P41146). As to the kind of experiment: Displacement of [3H]-nociceptin from human recombinant NOP receptor expressed in CHO cells after 60 mins by scintillation counting. The assay is classed as cell-based.
Nociceptin receptor, sequence (P41146 whole entry): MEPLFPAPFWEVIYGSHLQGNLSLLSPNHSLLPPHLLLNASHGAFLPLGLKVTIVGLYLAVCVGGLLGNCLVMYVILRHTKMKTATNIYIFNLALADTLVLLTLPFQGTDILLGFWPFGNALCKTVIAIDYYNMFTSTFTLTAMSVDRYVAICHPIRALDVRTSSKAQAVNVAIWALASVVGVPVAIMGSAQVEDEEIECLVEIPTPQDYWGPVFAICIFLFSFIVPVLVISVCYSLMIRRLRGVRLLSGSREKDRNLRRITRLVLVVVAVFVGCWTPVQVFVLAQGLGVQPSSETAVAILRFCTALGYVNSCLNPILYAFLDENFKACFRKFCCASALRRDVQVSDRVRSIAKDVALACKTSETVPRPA
On to `CNCc1cccc(F)c1-n1cc(CN2CCC3(CC2)OCC(F)(F)c2cc(Cl)sc23)c(C)n1.O=C(O)C(O)C(O)C(=O)O`, for which the Ki was found to be 0.097 nM.

Turning to `Cc1nn(-c2c(F)cccc2CN(C)C)cc1CN1CCC2(CC1)OCC(F)(F)c1cc(Cl)sc12.O=C(O)C(O)C(O)C(=O)O`, the Ki was found to be 0.145 nM.

On to `Cc1nn(-c2ncccc2CN(C)C)cc1CN1CCC2(CC1)OCC(F)(F)c1cc(Cl)sc12.O=C(O)C(O)C(O)C(=O)O`, for which the Ki was determined as 0.371 nM.

For `Cc1nn(-c2ncccc2-c2ncc[nH]2)cc1CN1CCC2(CC1)OCC(F)(F)c1cc(Cl)sc12`, the Ki came to 0.0916 nM.

For another assay, the system named is Rattus norvegicus. Put plainly: Ex vivo receptor occupancy of NOP receptor in Sprague-Dawley rat brain at 10 mg/kg, po after 24 hrs by LC-MS/MS analysis. The format is functional. The procedure, abridged: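 Male Sprague-Dawley rats, 220–300 g, 12 h light:dark cycle, free chow and water. A single oral 10 mg/kg dose or oral vehicle was given. 24 h later, nonlabeled tracer was given as an iv tail-vein bolus at 3 μg/kg. Brain was taken 40 min after tracer (hypothalamus, striatum), homogenized in ACN with 0.1% formic acid, centrifuged, diluted with water and read by LC-MS/MS.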
The compound `CNCc1cccc(F)c1-n1cc(CN2CCC3(CC2)OCC(F)(F)c2cc(Cl)sc23)c(C)n1.O=C(O)C(O)C(O)C(=O)O` displayed an Occ of 100%.

Turning to `Cc1nn(-c2c(F)cccc2CN(C)C)cc1CN1CCC2(CC1)OCC(F)(F)c1cc(Cl)sc12.O=C(O)C(O)C(O)C(=O)O`, the Occ is given as 97%.

`Cc1nn(-c2ncccc2CN(C)C)cc1CN1CCC2(CC1)OCC(F)(F)c1cc(Cl)sc12.O=C(O)C(O)C(O)C(=O)O` showed an Occ of 72%.

Compound `Cc1nn(-c2ncccc2-c2ncc[nH]2)cc1CN1CCC2(CC1)OCC(F)(F)c1cc(Cl)sc12` yielded an Occ of 88%.

What is called Ki is a measure of affinity in units of concentration, obtained from inhibition or displacement.
